Our source for the log10cfu and Activity values is ChEMBL document CHEMBL3297702, “Improving photodynamic inactivation of bacteria in dentistry: highly effective and fast killing of oral key pathogens with novel tooth-colored type-II photosensitizers” (J Med Chem, 2014).

The subject of test [1] is Aggregatibacter actinomycetemcomitans. Nature of the test: Photodynamic inactivation of Aggregatibacter actinomycetemcomitans ATCC 43718 assessed as reduction of log10 CFU at 1 uM incubated prior to irradiation with 150 j/cm'2 for 120 secs measured after 48 hrs by agar plating method relative to control. In kind it is functional, Y4. A digest of the protocol: (§1)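 A. actinomycetemcomitans ATCC 43718 cultured overnight in BHI broth under anaerobic conditions, 37 °C with shaking. Stationary-phase cells were spun down, taken up in PBS to 10^7–10^8/mL, and combined 1:1 with PS (final 0–250 µM) or water. After 10 s they were irradiated at 1260 ± 50 mW/cm2 or kept dark. Serial dilutions went onto BHI agar, incubated anaerobically at 37 °C for 48 h, and CFU were scored. Results are medians from 3 experiments × triplicate versus untreated controls.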

Test [2] has as its system Streptococcus mutans. Nature of the test: Photodynamic inactivation of Streptococcus mutans ATCC 25175 assessed as reduction of log10 CFU at 1 uM incubated prior to irradiation with 50 j/cm'2 for 40 secs measured after 48 hrs by agar plating method (reference value: <1 no unit). In kind it is functional.
Test [3] deals with Streptococcus mutans. Nature of the test: Photodynamic inactivation of Streptococcus mutans ATCC 25175 assessed as reduction of log10 CFU at 5 uM incubated prior to irradiation with 25 j/cm'2 for 20 secs measured after 48 hrs by agar plating method (reference value: <1 no unit). In kind it is functional.
Test [4] relates to Streptococcus mutans. Nature of the test: Photodynamic inactivation of Streptococcus mutans ATCC 25175 assessed as reduction of log10 CFU at 10 uM incubated prior to irradiation with 50 j/cm'2 for 40 secs measured after 48 hrs by agar plating method (reference value: <1 no unit). Type of test: functional.
Test [5] concerns Streptococcus mutans. The experiment in a line: Photodynamic inactivation of Streptococcus mutans ATCC 25175 assessed as reduction of log10 CFU at 100 uM incubated prior to irradiation with 150 j/cm'2 for 120 secs measured after 48 hrs by agar plating method (reference value: <1 no unit). In kind it is functional.
The subject of test [6] is Actinomyces naeslundii. The experiment in a line: Photodynamic inactivation of Actinomyces naeslundii T14V assessed as reduction of log10 CFU at 1 uM incubated prior to irradiation with 150 j/cm'2 for 120 secs measured after 48 hrs by agar plating method (reference value: <1 no unit). Type of test: functional. A digest of the protocol:
(§2)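 A. naeslundii T14V grown overnight at 37 °C, shaken, aerobically in BHI broth. Harvested at stationary phase, resuspended in PBS to 10^7–10^8 bacteria/mL (OD600). Mixed 1:1 with PS (final 0–250 µM) or water, 10 s incubation, then blue photopolymerizer light (1260 ± 50 mW/cm2) or dark. Tenfold dilutions plated on blood agar, aerobic 37 °C 48 h, CFU counted; medians of three independent experiments in triplicate.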

The test system of test [7] is Actinomyces naeslundii. The experiment in a line: Photodynamic inactivation of Actinomyces naeslundii T14V assessed as reduction of log10 CFU at 5 uM incubated prior to irradiation with 25 j/cm'2 for 20 secs measured after 48 hrs by agar plating method (reference value: <1 no unit). Type of test: functional. A digest of the protocol:
as §2

For test [8], the system named is Actinomyces naeslundii. The experiment in a line: Photodynamic inactivation of Actinomyces naeslundii T14V assessed as reduction of log10 CFU at 5 uM incubated prior to irradiation with 50 j/cm'2 for 40 secs measured after 48 hrs by agar plating method (reference value: <1 no unit). In kind it is functional. A digest of the protocol:
as §2

Test [9] deals with Actinomyces naeslundii. The experiment in a line: Photodynamic inactivation of Actinomyces naeslundii T14V assessed as reduction of log10 CFU at 5 uM incubated prior to irradiation with 150 j/cm'2 for 120 secs measured after 48 hrs by agar plating method (reference value: <1 no unit). Type of test: functional. A digest of the protocol: as §2
Test [10] relates to Actinomyces naeslundii. Nature of the test: Photodynamic inactivation of Actinomyces naeslundii T14V assessed as reduction of log10 CFU at 10 uM incubated prior to irradiation with 50 j/cm'2 for 40 secs measured after 48 hrs by agar plating method (reference value: <1 no unit). In kind it is functional. A digest of the protocol:
as §2

For test [11], the system named is Actinomyces naeslundii. Nature of the test: Photodynamic inactivation of Actinomyces naeslundii T14V assessed as reduction of log10 CFU at 100 uM incubated prior to irradiation with 150 j/cm'2 for 120 secs measured after 48 hrs by agar plating method (reference value: <1 no unit). Type of test: functional. In a few lines:
as §2

Test [12] concerns Aggregatibacter actinomycetemcomitans. Nature of the test: Photodynamic inactivation of Aggregatibacter actinomycetemcomitans ATCC 43718 assessed as reduction of log10 CFU at 1 uM incubated prior to irradiation with 25 j/cm'2 for 20 secs measured after 48 hrs by agar plating method relative to control. In kind it is functional, Y4. A digest of the protocol:
as §1

The test system is the same in test [13]. Nature of the test: Photodynamic inactivation of Aggregatibacter actinomycetemcomitans ATCC 43718 assessed as reduction of log10 CFU at 1 uM incubated prior to irradiation with 50 j/cm'2 for 40 secs measured after 48 hrs by agar plating method (reference value: <1 no unit). In kind it is functional, Y4. A digest of the protocol:
as §1

For test [14] the test system is unchanged. The experiment in a line: Photodynamic inactivation of Aggregatibacter actinomycetemcomitans ATCC 43718 assessed as reduction of log10 CFU at 5 uM incubated prior to irradiation with 50 j/cm'2 for 40 secs measured after 48 hrs by agar plating method (reference value: <1 no unit). In kind it is functional, Y4. In a few lines:
as §1

Test [15] has the same test system. The experiment in a line: Photodynamic inactivation of Aggregatibacter actinomycetemcomitans ATCC 43718 assessed as reduction of log10 CFU at 5 uM incubated prior to irradiation with 150 j/cm'2 for 120 secs measured after 48 hrs by agar plating method relative to control. In kind it is functional, Y4. A digest of the protocol:
as §1

Test [16] shares this test system. The experiment in a line: Photodynamic inactivation of Aggregatibacter actinomycetemcomitans ATCC 43718 assessed as reduction of log10 CFU at 10 uM incubated prior to irradiation with 25 j/cm'2 for 20 secs measured after 48 hrs by agar plating method relative to control. In kind it is functional, Y4. In a few lines:
as §1

Test [17] shares this test system. The experiment in a line: Photodynamic inactivation of Aggregatibacter actinomycetemcomitans ATCC 43718 assessed as reduction of log10 CFU at 10 uM incubated prior to irradiation with 150 j/cm'2 for 120 secs measured after 48 hrs by agar plating method relative to control. In kind it is functional, Y4. A digest of the protocol: as §1
Test [18] shares this test system. The experiment in a line: Photodynamic inactivation of Aggregatibacter actinomycetemcomitans ATCC 43718 assessed as reduction of log10 CFU at 100 uM incubated prior to irradiation with 25 j/cm'2 for 20 secs measured after 48 hrs by agar plating method relative to control. Type of test: functional, Y4. A digest of the protocol:
as §1

In test [19] the test system is Enterococcus faecalis. Nature of the test: Photodynamic inactivation of Enterococcus faecalis ATCC 29212 assessed as reduction of log10 CFU at 1 to 250 uM preincubated for 10 secs followed by irradiation with 25 j/cm'2 for 20 secs measured after 24 hrs by agar plating method. Type of test: functional, organism-based. In a few lines: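 E. faecalis ATCC 29212, aerobic overnight BHI culture at 37 °C, was harvested at stationary phase and suspended in PBS at 10^7–10^8 bacteria/mL. It was mixed 1:1 with PS to 0–250 µM final, held 10 s, then illuminated (1260 ± 50 mW/cm2) or kept dark. Dilutions were plated on Mueller-Hinton agar, aerobic 37 °C 24 h, CFU counted. Medians of three independent triplicate experiments, referred to untreated controls.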

Test [20] has as its system Streptococcus mutans. The experiment in a line: Photodynamic inactivation of Streptococcus mutans ATCC 25175 assessed as reduction of log10 CFU at 1 to 250 uM preincubated for 10 secs followed by irradiation with 150 j/cm'2 for 120 secs measured after 48 hrs by agar plating method. In kind it is functional.
The subject of test [21] is Aggregatibacter actinomycetemcomitans. Nature of the test: Photodynamic inactivation of Aggregatibacter actinomycetemcomitans ATCC 43718 assessed as reduction of log10 CFU at 1 to 250 uM incubated prior to irradiation with 25 j/cm'2 for 20 secs measured after 48 hrs by agar plating method. Conditions: Y4. In kind it is functional. A digest of the protocol: as §1

SMILES strings stand for the structures. Active and inactive are the calls of the source. No cut-off for these calls is given here.

`C[N+](C)(CCO)CC1=Cc2cccc3cccc(c23)C1=O.[Cl-]`: the log10cfu is given as >6 in test [1]; <1 in test [2]; <1 in test [3]; <3 in [4]; >6 in [5]; <1 in test [6]. The log10cfu is <1 in test [7]; <3 in [8]; <5 in [9]; <5 in test [10]; > 5 in test [11]; <1 in [12]. The log10cfu was <3 in test [13]; <3 in [14]; >6 in [15]; <3 in [16]; >6 in test [17]; > 3 in test [18].
As to `O=C1C(C[n+]2ccccc2)=Cc2cccc3cccc1c23.[Cl-]`, the log10cfu in test [1] is listed as >6; in [2], <1; in test [3] it was <3; in test [4] it was >6; in test [5] it was >6; in test [6], <5. Besides, the log10cfu in test [7] was <3; in [8] it was <5; in [9], > 5; in test [10], > 5; in test [11], > 5; in test [12], <3. For the same compound, the log10cfu in test [13] was <3; in test [14], >6; in test [15] it was >6; in test [16] it was >6; in [17], >6; in [18], >6. In addition, the outcome in test [19], in test [20] and in [21] was Active.
As to `C[N+](C)(C)CC1=Cc2cccc3cccc(c23)C1=O.[Cl-]`, the outcome in test [19], in test [20] and in test [21] was Active.
